Data taken from ChEMBL document CHEMBL1128421, “(Piperidinylalkoxy)chromones: novel antihistamines with additional antagonistic activity against leukotriene D4” (J Med Chem, 1995).
Values belong to the compound of their own block, whether it stands above or below them. Active and inactive are the calls of the source. The calls are words filed in the database; no cut-off is given here.

Tests used:
[1] = species on record: Cavia porcellus; assay: Compound was evaluated for antihistaminic activity against isolated guinea pig ileum.; type: functional
How it was run: (§1)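 Isolated guinea pig ileum segment (about 2 cm) in an organ bath of Krebs buffer at 37 °C, bubbled with 95% O2–5% CO2. Three cumulative histamine dose-response curves were run first, starting at 10 nM. After washing, the strip was exposed to compound for 30 min and the curve repeated. KB was derived by Cheng–Prusoff. Means ± SD of ≥3 independent experiments.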

[2] = species on record: Cavia porcellus; assay: Compound was evaluated for inhibition of contraction in guinea pig ileum induced by leukotriene D4 (LTD4).; type: functional, organism-based
How it was run: (§2)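 Isolated guinea pig ileum strip in Krebs buffer at 37 °C, continuously bubbled with 95% O2–5% CO2. After washing, the strip was pre-incubated with compound for 30 min before LTD4 challenge. Contraction was induced by LTD4 at 10 nM. The value reported is the antagonist concentration giving 50% of maximal inhibition. Means ± SD of ≥3 independent experiments.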

[3] = species on record: Cavia porcellus; assay: Compound was evaluated for inhibition of contraction in guinea pig ileum induced by leukotriene D4 (LTD4); Not active; type: functional, organism-based; how it was run: as §2
[4] = species on record: Cavia porcellus; assay: Compound was evaluated for antihistaminic activity against isolated guinea pig ileum; Not active; type: functional; how it was run: as §1
[5] = target: T1, Cysteinyl leukotriene receptor 1 (Cavia porcellus, UniProt Q2NNR5); assay: Dissociation constant was determined against Cysteinyl leukotriene D4 receptor of guinea pig lung membranes using radioligand binding assays.; type: tissue-based
T1 sequence (Q2NNR5 whole entry): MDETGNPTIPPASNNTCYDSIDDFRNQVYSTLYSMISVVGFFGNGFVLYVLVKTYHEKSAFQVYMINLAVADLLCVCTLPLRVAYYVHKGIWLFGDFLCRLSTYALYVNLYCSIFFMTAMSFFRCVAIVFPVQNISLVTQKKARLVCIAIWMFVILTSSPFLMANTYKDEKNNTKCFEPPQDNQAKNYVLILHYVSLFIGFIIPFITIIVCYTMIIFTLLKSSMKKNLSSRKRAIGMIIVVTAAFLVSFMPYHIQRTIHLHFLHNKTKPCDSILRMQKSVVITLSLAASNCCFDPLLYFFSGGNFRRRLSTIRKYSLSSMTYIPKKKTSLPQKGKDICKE

[6] = target: T2, Histamine H1 receptor (Cavia porcellus, UniProt P31389); assay: Dissociation constant was determined against H1 receptor of guinea pig lung membranes using radioligand binding assays.; type: tissue-based
T2 sequence (P31389 whole entry): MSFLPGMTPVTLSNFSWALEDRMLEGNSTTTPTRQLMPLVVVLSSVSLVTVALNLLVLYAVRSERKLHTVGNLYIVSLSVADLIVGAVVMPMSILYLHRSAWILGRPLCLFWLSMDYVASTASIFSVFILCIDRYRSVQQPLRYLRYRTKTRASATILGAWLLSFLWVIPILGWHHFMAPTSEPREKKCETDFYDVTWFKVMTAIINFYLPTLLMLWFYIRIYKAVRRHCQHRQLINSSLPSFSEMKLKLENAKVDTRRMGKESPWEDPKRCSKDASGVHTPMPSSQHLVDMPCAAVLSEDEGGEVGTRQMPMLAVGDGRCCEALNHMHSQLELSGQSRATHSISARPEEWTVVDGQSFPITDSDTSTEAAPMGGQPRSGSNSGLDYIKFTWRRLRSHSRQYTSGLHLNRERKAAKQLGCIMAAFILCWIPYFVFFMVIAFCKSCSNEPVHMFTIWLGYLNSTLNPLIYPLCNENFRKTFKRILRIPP
How it was run: (§3)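 Guinea pig lung membranes were incubated with 0.5 nM [3H]mepyramine and compound at 37 °C in 50 mM Na-K phosphate, pH 7.5. Nonspecific binding was defined with (-)-dimethindene. The reaction was stopped with ice-cold buffer, then filtered on GF/C and counted by scintillation. KB by Cheng–Prusoff; means of two independent assays in triplicate.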

[7] = species on record: Cavia porcellus; assay: Compound was evaluated for inhibition of [3H]LTD4 binding in guinea pig lung membrane fragments.
[8] = target: T2, Histamine H1 receptor; assay: dissociation constant was determined against H1 receptor of guinea pig lung membranes using radioligand binding assays.; type: tissue-based
How it was run: as §3, with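 “scintillation. Radioligand KD was 3.30 nM.” for “scintillation.”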

Compound: O=C(O)c1cc(=O)c2ccc(OCCCCCN3CCC(OC(c4ccccc4)c4ccccc4)CC3)cc2o1
Kb ([1]; Cavia porcellus, Ileum): 0.017 µM
IC50 [2]: 18.3 µM

Compound: O=C(O)c1cc(=O)c2ccc(OCCCCCCN3CCC(OC(c4ccccc4)c4ccccc4)CC3)cc2o1
Kb ([1]; Cavia porcellus, Ileum): 0.00513 µM
IC50 [2]: 48.2 µM

Compound: CC(C)(C)c1ccc(C(O)CCCN2CCC(C(O)(c3ccccc3)c3ccccc3)CC2)cc1 (stereo unspecified) [TERFENADINE]
IC50 [3]: Not Active

Compound: O=C(O)c1cc(=O)c2ccc(OCCCN3CCC(=C(c4ccccc4)c4ccccc4)CC3)cc2o1
Kb ([1]; Cavia porcellus, Ileum): 0.0162 µM
IC50 [2]: 20.4 µM

Compound: O=C(O)c1cc(=O)c2ccc(OCCCCN3CCC(OC(c4ccccc4)c4ccccc4)CC3)cc2o1
Kb ([1]; Cavia porcellus, Ileum): 0.00708 µM
IC50 [2]: 9.89 µM

Compound: CCCc1c(OCC(O)COc2ccc3c(=O)cc(C(=O)O)oc3c2CCC)ccc(C(C)=O)c1O (stereo unspecified) [FPL-55712]
IC50 [2]: 0.12 µM
Kb [4]: inactive

Compound: O=C(O)c1cc(=O)c2cc(OCCCN3CCC(=C(c4ccccc4)c4ccccc4)CC3)ccc2o1
Kd [5]: 4.27 µM
Kb ([1]; Cavia porcellus, Ileum): 0.00575 µM
IC50 [2]: 0.65 µM
Kd [6]: 0.00598 µM

Compound: O=c1cc(C2N=NN=N2)oc2cc(OCCCN3CCC(C(O)(c4ccccc4)c4ccccc4)CC3)ccc12
Kb ([1]; Cavia porcellus, Ileum): 0.0017 µM
IC50 [2]: 56.7 µM

Compound: O=C(O)c1cc(=O)c2ccc(OCCCN3CCC(OC(c4ccccc4)c4ccccc4)CC3)cc2o1
Kb ([1]; Cavia porcellus, Ileum): 0.00912 µM
IC50 [2]: 1.45 µM

Continued, in another order:

IC50 [7]: 212 µM
Compound: Cc1ccc(C(OC2CCN(CCCOc3ccc4c(=O)cc(C(=O)O)oc4c3)CC2)c2ccccc2)cc1 (stereo in doubt; 1j)
Kb [1]: 0.00224 µM

IC50 [2]: > 100 µM
Compound: O=C(O)c1cc(=O)c2cc(OCCCN3CCC(C(O)(c4ccccc4)c4ccccc4)CC3)ccc2o1
Kb ([1]; Cavia porcellus, Ileum): 0.0038 µM

IC50 [2]: 22.8 µM
Compound: O=C(O)c1cc(=O)c2ccc(OCCCN3CCC(C(O)(c4ccccc4)c4ccccc4)CC3)cc2o1
Kb ([1]; Cavia porcellus, Ileum): 0.00525 µM

IC50 [7]: 16.6 µM
Compound: Cc1ccc(C(OC2CCN(CCCOc3ccc4c(=O)cc(C(=O)O)oc4c3)CC2)c2ccccc2)cc1 (stereo in doubt; 1i)
Kb [1]: 0.0123 µM

Kd [5]: 2.34 µM
IC50 [2]: 0.19 µM
Kd [8]: 0.00589 µM
Compound: O=c1cc(C2N=NN=N2)oc2cc(OCCCN3CCC(=C(c4ccccc4)c4ccccc4)CC3)ccc12
Kb ([1]; Cavia porcellus, Ileum): 0.00363 µM
